Compound activity (PubChem)
Only some compounds are listed: those with a hit (about 1.7% of all), similar ones and a draw of the others.
GASC-1 inh: blocks human GASC-1 demethylase activity; GST-JMJD2C(1-420) H3K9me3 demethylation, DELFIA europium; Q9H3R0; inhibition, % at 2.35 µM; actives 0.069% (n = 330,000);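 active = more than half of a compound's replicate wells show inhibition beyond 50%, single wells judged on their own value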;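 note: signal counts dimethyl H3K9 product captured on neutravidin plate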
PP1 inh: counter-screen for PP5 inhibitors: inhibitors of human PP1-alpha. P62136. purified PP1alpha, OMFP fluorescence. inhibition, % at 6.7 µM. actives 0.9% (n = 320,000). AID 2235;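 active = inhibition above the mean inhibition of all tested compounds plus 3 SD, computed separately for each screening campaign, cut at about 15% in these data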
Target sequence (P62136 whole entry, looked up): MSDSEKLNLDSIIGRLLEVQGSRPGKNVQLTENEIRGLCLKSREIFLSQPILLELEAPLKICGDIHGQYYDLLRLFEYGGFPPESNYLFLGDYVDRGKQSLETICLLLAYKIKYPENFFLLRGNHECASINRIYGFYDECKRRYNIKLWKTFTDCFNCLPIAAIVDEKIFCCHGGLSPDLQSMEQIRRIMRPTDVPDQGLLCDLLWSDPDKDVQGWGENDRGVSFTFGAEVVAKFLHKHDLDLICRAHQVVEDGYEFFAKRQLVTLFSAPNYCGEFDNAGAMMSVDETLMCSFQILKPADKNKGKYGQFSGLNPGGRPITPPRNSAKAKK
PP5 inh: inhibitors of human protein phosphatase 5 (PP5); purified PP5c, OMFP substrate fluorescence; inhibition, % at 6.7 µM; actives 0.18% (n = 320,000);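 active = inhibition above the campaign's mean inhibition across all tested compounds plus 3 SD, cut at about 9.5% in these data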
T cell modulator: T cell immune modulators affecting CD8 T cell-vesicle binding. 2C CD8+ T cell-vesicle binding, flow cytometry; active compounds read low. response (vesicle binding), % at 7 µM. actives 0.068% (n = 330,000). AID 2052;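 active = response, share of CD8 T cells binding vesicles, and their 90th percentile fluorescence all below set limits, cut at about 80% in these data, passing the limit was not always enough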;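 note: values below 100% mean blocked vesicle binding to the CD8+ T cells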
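Benchmarks: naked versus QL9-loaded vesicles / Assay system: purified 2C TCR transgenic mouse naive CD8+ T cells / Technique: high-throughput flow cytometry with anti-B7-1 and anti-CD8 staining / Timing: Cell–vesicle co-incubation 1.5 h at 37 °C, staining 20 min on ice / Read-out: percent CD8+ FL2 mean versus row control / Probe or stimulus: QL9-loaded Drosophila micro-vesicles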
m5-HT2A agonist: activates the mouse 5-HT2A serotonin receptor; P35363; CHO-K1 mHTR2A beta-arrestin complementation, luminescence; percent of 30 µM serotonin response; activation, % at 7.6 µM; actives 0.66% (n = 360,000);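 active = activation above a run cutoff, the mean activation of all tested compounds plus 3 SD, cut at about 14% in these data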
OPRM1 ag: activates human mu opioid receptor in HTR2A counterscreen; actives 5.3% (n = 2,300); U2OS OPRM1 beta-arrestin PathHunter, luminescence; DMSO 0%, DAMGO 9.3 µM 100%; AID 624380; shares compounds with m5-HT2A agonist; activation, % at 9.3 µM;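 active = mean activation above the mean of DMSO-only wells plus 3 SD, cut at about 0.5% in these data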
HTR2A ag conf: mouse HTR2A agonism confirmed. shares compounds with m5-HT2A agonist. CHO-K1 PathHunter beta-arrestin recruitment, luminescence; DMSO 0%, 30 µM serotonin 100%. activation, % at 7.6 µM. actives 19% (n = 2,300). AID 624381;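 active = mean activation across triplicates above the hit threshold derived in the original primary screen, cut at about 15% in these data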
Numbers stand for hits.

COc1ccc(CNC(=O)c2ccc(C(C)C)cc2)cc1 was read as GASC-1 inh inactive, PP1 inh inactive, PP5 inh inactive, T cell modulator inactive, m5-HT2A agonist 15.4, OPRM1 ag inactive and HTR2A ag conf inactive.
For CCCCn1c(N)c(N(CCOC)C(=O)CN(C)S(=O)(=O)c2ccc(F)cc2)c(=O)[nH]c1=O the results were GASC-1 inh inactive, PP1 inh inactive, PP5 inh inactive, T cell modulator inactive and m5-HT2A agonist inactive.
For COCCN(C(=O)c1snc(C(N)=O)c1N)C(C(=O)NC1CCCCC1)c1ccc(N(C)C)cc1 (configuration not stated) the results were GASC-1 inh inactive, PP1 inh inactive, PP5 inh inactive, T cell modulator inactive and m5-HT2A agonist inactive.
`CC1CN(C(C)C)C(=S)NC1=O` (configuration not stated) gave m5-HT2A agonist inactive.
Screening Cc1csc2c(N3CCN(C(=O)Nc4ccccc4)CC3)ncnc12 returned GASC-1 inh inactive, PP1 inh inactive, PP5 inh inactive, T cell modulator inactive, m5-HT2A agonist 21.2, OPRM1 ag inactive and HTR2A ag conf inactive.
Screening CCOC(=O)C1CCN(Cc2cnc(NC(=O)OC)s2)CC1 returned GASC-1 inh inactive, PP1 inh inactive, PP5 inh inactive, T cell modulator inactive, m5-HT2A agonist 15.7, OPRM1 ag inactive and HTR2A ag conf 22.6.
`O=[N+]([O-])c1c(O)c(Cl)cc(Cl)c1Cl` (tested in a mixture with another compound) gave m5-HT2A agonist inactive.
O=S(=O)(c1ccc(OCC(O)CN2CCN(c3ccccc3)CC2)cc1)N1CCOCC1 (configuration not stated) was read as GASC-1 inh inactive, PP1 inh inactive, PP5 inh inactive, T cell modulator inactive, m5-HT2A agonist 18.5, OPRM1 ag inactive and HTR2A ag conf 83.2.
CCCCCCSc1cccc(-c2nc3ccc(C)cn3c2NCc2ccccc2)c1 was read as GASC-1 inh inactive, PP1 inh inactive, PP5 inh inactive, T cell modulator inactive and m5-HT2A agonist inactive.
Cc1cccc(C)c1OCC(O)CN1CCN(c2ccccc2)CC1 (configuration not stated) was read as GASC-1 inh inactive, PP1 inh inactive, PP5 inh inactive, T cell modulator inactive, m5-HT2A agonist 14.9, OPRM1 ag inactive and HTR2A ag conf 60.6.
`CC1(C)N=C(N)N=C(N)N1c1ccc(F)cc1F` gave GASC-1 inh inactive, PP1 inh inactive, PP5 inh inactive, T cell modulator inactive and m5-HT2A agonist inactive.
For CCOc1ccc(C(=O)c2ccccc2C(=O)O)cc1OCC the results were GASC-1 inh inactive, PP1 inh inactive, PP5 inh inactive, T cell modulator inactive and m5-HT2A agonist inactive.
For CCN1CCN(C(CNS(=O)(=O)c2ccc(OC)c(C)c2)c2cccnc2)CC1 (configuration not stated) the results were GASC-1 inh inactive, PP1 inh inactive, PP5 inh inactive, T cell modulator inactive, m5-HT2A agonist 20, OPRM1 ag inactive and HTR2A ag conf inactive.
For CC1(C)CC(Nc2ccc(Nc3ccccc3)cc2)CC(C)(C)N1 the results were GASC-1 inh inactive, T cell modulator inactive and m5-HT2A agonist inactive.
Screening COc1cccc(-c2nc(COc3ccc(Cl)cc3Cl)no2)c1 returned GASC-1 inh inactive, PP1 inh inactive, PP5 inh inactive, T cell modulator inactive and m5-HT2A agonist inactive.
For CN(C(=O)CN1C(=O)NC2(CCc3ccccc32)C1=O)C1CCS(=O)(=O)C1 (configuration not stated) the results were GASC-1 inh inactive, PP1 inh inactive, PP5 inh inactive, T cell modulator inactive, m5-HT2A agonist 18.4, OPRM1 ag inactive and HTR2A ag conf inactive.
`CC(C)(C)OC(=O)NNC(=S)NC1CCCCC1` gave GASC-1 inh inactive, PP1 inh inactive, PP5 inh inactive, T cell modulator inactive, m5-HT2A agonist 16, OPRM1 ag inactive and HTR2A ag conf inactive.
For COc1ccc(CNC(=O)c2ccc(C(C)(C)C)cc2)cc1 the results were GASC-1 inh inactive, PP1 inh inactive, PP5 inh inactive, T cell modulator inactive and m5-HT2A agonist inactive.
CN(C)C(=O)CCc1ccc2c3c([nH]c2c1)[C@]1(C)[C@@H](C(=O)N2CCOCC2)C[C@H](CC(=O)NCc2cccc(C(F)(F)F)c2)C(=O)N1CC3 was read as m5-HT2A agonist 15, OPRM1 ag inactive and HTR2A ag conf inactive.
For COC(=O)CNc1n[nH]c(=S)[nH]c1=O the results were GASC-1 inh inactive, PP1 inh inactive, PP5 inh inactive, T cell modulator inactive, m5-HT2A agonist 17, OPRM1 ag inactive and HTR2A ag conf inactive.
Screening O=C(NCc1ccc(Cl)cc1)N1CCN(Cc2ccccc2)CC1 returned GASC-1 inh inactive, PP1 inh inactive, PP5 inh inactive, T cell modulator inactive, m5-HT2A agonist 35, OPRM1 ag inactive and HTR2A ag conf inactive.
`COc1ccc(S(=O)(=O)N2CCC[C@@H]2C(=O)N2CCC[C@H]2C(=O)NCc2ccncc2)cc1C` gave m5-HT2A agonist inactive.
Cc1ccc(-c2nn(-c3ccccc3)cc2C2CC(c3cccs3)=NN2C(=O)CCCC(=O)O)cc1 (configuration not stated) was read as GASC-1 inh inactive, PP1 inh inactive, PP5 inh inactive, T cell modulator inactive and m5-HT2A agonist inactive.
O=S(=O)(Nc1cccc(-c2ccc(N3CCCCCC3)nn2)c1)c1ccccc1F was read as GASC-1 inh inactive, PP1 inh inactive, PP5 inh inactive, T cell modulator inactive and m5-HT2A agonist inactive.
`O=C1NC[C@@H](CCCCN2C[C@H](Cc3ccccc3)N(CCC3CCCCC3)C(=O)C2=O)N(Cc2ccccc2)C1=O` gave m5-HT2A agonist 15, OPRM1 ag inactive and HTR2A ag conf inactive.
O=C(Nc1ccccc1N1CCOCC1)c1cc(=O)[nH]c2ccccc12 was read as GASC-1 inh inactive, PP1 inh inactive, PP5 inh inactive, T cell modulator inactive and m5-HT2A agonist inactive.
Screening O=C(N/N=C/c1ccc(OC(=O)c2ccccc2)c([N+](=O)[O-])c1)c1ccc(O)cc1 returned GASC-1 inh inactive, PP1 inh inactive, PP5 inh inactive, T cell modulator inactive, m5-HT2A agonist 16.3, OPRM1 ag inactive and HTR2A ag conf inactive.
O=C(Nc1ccccc1)N1CCN(Cc2ccc(Cl)cc2)CC1 was read as GASC-1 inh inactive, PP1 inh inactive, PP5 inh inactive, T cell modulator inactive and m5-HT2A agonist inactive.
CC[N+](C)(CC)CC(O)COCC1COc2ccccc2O1 (configuration not stated) was read as GASC-1 inh inactive, PP1 inh inactive, PP5 inh inactive, T cell modulator inactive, m5-HT2A agonist 16, OPRM1 ag inactive and HTR2A ag conf inactive.
`CC(=O)Nc1cccc(-c2ccnc3c2CC(C)(C(=O)NCc2ccncc2)O3)c1` (configuration not stated) gave m5-HT2A agonist inactive.
Cc1ccc(NC(=O)CN(C)C(=O)c2cc(-c3ccccc3)nn2-c2ccccc2)cc1 was read as m5-HT2A agonist inactive.
